# Measurements taken from ChEMBL document CHEMBL1811814, “Synthesis and evaluation of indole, pyrazole, chromone and pyrimidine based conjugates for tumor growth inhibitory activities--development of highly efficacious cytotoxic agents” (Eur J Med Chem, 2010).
# Tests used:
# Assay type in all cases: functional
# CAKI-1 [1] = assay: Growth inhibition of human Caki1 cells
# HOP-62 = assay: Growth inhibition of human HOP62 cells
# CCRF-CEM = assay: Growth inhibition of human CCRF-CEM cells
# UACC-257 [2] = assay: Growth inhibition of human UACC257 cells
# 786-0 [3] = assay: Growth inhibition of human 786-0 cells assessed tumor cell growth at 10^-5 M; design: scale not given: the % may be the effect or the level left
# Outline: (§1)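 NCI 60-human-tumor-cell-line panel screen. Each compound was tested at a single concentration of 10^-5 M, and percent growth of tumor cells was recorded for each cell line. Growth inhibition was expressed from these percent-growth values.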
# OVCAR-8 [4] = assay: Growth inhibition of human OVCAR8 cells
# Malme-3M = assay: Growth inhibition of human MALME-3M cells assessed tumor cell growth at 10^-5 M; design: scale not given: the % may be the effect or the level left; outline: as §1
# HL-60(TB) [5] = assay: Growth inhibition of human HL-60(TB) cells
# A549 = assay: Growth inhibition of human A549 cells assessed tumor cell growth at 10^-5 M; design: scale not given: the % may be the effect or the level left; outline: as §1
# T47D = assay: Growth inhibition of human T47D cells
# NCI-H23 = assay: Growth inhibition of human NCI-H23 cells
# U-251 [6] = assay: Growth inhibition of human U251 cells assessed tumor cell growth at 10^-5 M; design: scale not given: the % may be the effect or the level left
# Outline: (§2)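 Single-dose screen at 10^-5 M across the 60 human tumor cell line panel, run to NCI standards. The value is the percent growth of each cell line in the presence of compound. Compounds active at this dose moved on to five-concentration testing (10^-4 to 10^-8 M).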
# DU-145 = assay: Growth inhibition of human DU145 cells
# MDA-MB-468 = assay: Growth inhibition of human MDA-MB-468 cells assessed tumor cell growth at 10^-5 M; design: scale not given: the % may be the effect or the level left; outline: as §1
# 786-0 [7] = assay: Growth inhibition of human 786-0 cells
# SK-MEL-5 [8] = assay: Growth inhibition of human SK-MEL-5 cells
# HL-60(TB) [9] = assay: Growth inhibition of human HL-60(TB) cells assessed tumor cell growth at 10^-5 M; design: scale not given: the % may be the effect or the level left
# Outline: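 HL-60(TB), part of the 60-line panel, tested at a single concentration of 10^-5 M. The read-out is percent tumor cell growth relative to untreated growth.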
# UACC-257 [10] = assay: Growth inhibition of human UACC257 cells assessed tumor cell growth at 10^-5 M; design: scale not given: the % may be the effect or the level left; outline: as §2
# [11] = Growth inhibition of human RPMI8266 cells
# UACC-62 = assay: Growth inhibition of human UACC62 cells
# RXF 393 = assay: Growth inhibition of human RXF393 cells assessed tumor cell growth at 10^-5 M; design: scale not given: the % may be the effect or the level left; outline: as §1
# HT-29 = assay: Growth inhibition of human HT-29 cells
# NCI-H322M [12] = assay: Growth inhibition of human NCI-H322M cells
# NCI-H522 = assay: Growth inhibition of human NCI-H522 cells assessed tumor cell growth at 10^-5 M; design: scale not given: the % may be the effect or the level left; outline: as §1
# OVCAR-8 [13] = assay: Growth inhibition of human OVCAR8 cells assessed tumor cell growth at 10^-5 M; design: scale not given: the % may be the effect or the level left; outline: as §1
# IGROV-1 = assay: Growth inhibition of human IGROV1 cells assessed tumor cell growth at 10^-5 M; design: scale not given: the % may be the effect or the level left; outline: as §1
# HCT-116 = assay: Growth inhibition of human HCT116 cells assessed tumor cell growth at 10^-5 M; design: scale not given: the % may be the effect or the level left; outline: as §1
# [14] = Growth inhibition of human Hs 578T cells
# SK-MEL-5 [15] = assay: Growth inhibition of human SK-MEL-5 cells assessed tumor cell growth at 10^-5 M; design: scale not given: the % may be the effect or the level left; outline: as §1
# U-251 [16] = assay: Growth inhibition of human U251 cells
# SW-620 = assay: Growth inhibition of human SW620 cells assessed tumor cell growth at 10^-5 M; design: scale not given: the % may be the effect or the level left; outline: as §2
# MDA-MB-231 = assay: Growth inhibition of human MDA-MB-231 cells
# NCI-H322M [17] = assay: Growth inhibition of human NCI-H322M cells assessed tumor cell growth at 10^-5 M; design: scale not given: the % may be the effect or the level left; outline: as §1
# CAKI-1 [18] = assay: Growth inhibition of human Caki1 cells assessed tumor cell growth at 10^-5 M; design: scale not given: the % may be the effect or the level left; outline: as §1
# PC-3 = assay: Growth inhibition of human PC3 cells assessed tumor cell growth at 10^-5 M; design: scale not given: the % may be the effect or the level left; outline: as §1
# KM12 = assay: Growth inhibition of human KM12 cells
# SF-268 = assay: Growth inhibition of human SF268 cells assessed tumor cell growth at 10^-5 M; design: scale not given: the % may be the effect or the level left; outline: as §1
# MDA-MB-435 = assay: Growth inhibition of human MDA-MB-435 cells assessed tumor cell growth at 10^-5 M; design: scale not given: the % may be the effect or the level left; outline: as §1
# BT-549 [19] = assay: Growth inhibition of human BT549 cells assessed tumor cell growth at 10^-5 M; design: scale not given: the % may be the effect or the level left; outline: as §1
# COLO 205 = assay: Growth inhibition of human COLO205 cells
# SK-MEL-2 [20] = assay: Growth inhibition of human SK-MEL-2 cells assessed tumor cell growth at 10^-5 M; design: scale not given: the % may be the effect or the level left; outline: as §1
# BT-549 [21] = assay: Growth inhibition of human BT549 cells
# SNB-75 = assay: Growth inhibition of human SNB75 cells
# SK-MEL-2 [22] = assay: Growth inhibition of human SK-MEL-2 cells
# OVCAR-5 = assay: Growth inhibition of human OVCAR5 cells assessed tumor cell growth at 10^-5 M; design: scale not given: the % may be the effect or the level left; outline: as §1
# SF-295 = assay: Growth inhibition of human SF295 cells assessed tumor cell growth at 10^-5 M; design: scale not given: the % may be the effect or the level left; outline: as §1
# ACHN = assay: Growth inhibition of human ACHN cells
# MOLT-4 = assay: Growth inhibition of human MOLT4 cells assessed tumor cell growth at 10^-5 M; design: scale not given: the % may be the effect or the level left; outline: as §1
# TK-10 = assay: Growth inhibition of human TK10 cells assessed tumor cell growth at 10^-5 M; design: scale not given: the % may be the effect or the level left; outline: as §2
# LOX IMVI = assay: Growth inhibition of human LOXIMVI cells assessed tumor cell growth at 10^-5 M; design: scale not given: the % may be the effect or the level left; outline: as §1
# HCC 2998 = assay: Growth inhibition of human HCC2998 cells assessed tumor cell growth at 10^-5 M; design: scale not given: the % may be the effect or the level left; outline: as §1
# [23] = read-out: LC50 (the source's name)
compound,measurement,setting,value
CC1=NN(c2cccc(Cl)c2)C(=O)/C1=C\c1c(O)ccc2ccccc12,GI50,CAKI-1 [1],> 100 µM
same,CC50,CAKI-1 [1]; [23],> 100 µM
same,GI50,HOP-62,31.6 µM
same,CC50,HOP-62; [23],> 100 µM
same,GI50,CCRF-CEM,97.7 µM
same,CC50,CCRF-CEM; [23],> 100 µM
same,GI50,UACC-257 [2],> 100 µM
same,CC50,UACC-257 [2]; [23],> 100 µM
same,Activity,786-0 [3],-46.85%
same,GI50,OVCAR-8 [4],> 100 µM
same,CC50,OVCAR-8 [4]; [23],> 100 µM
same,Activity,Malme-3M,58.97%
same,GI50,HL-60(TB) [5],> 100 µM
same,CC50,HL-60(TB) [5]; [23],> 100 µM
same,Activity,A549,60.45%
same,GI50,T47D,> 100 µM
same,CC50,T47D; [23],> 100 µM
same,GI50,NCI-H23,> 100 µM
same,LC50 (concentration killing 50% of cells),NCI-H23,> 100 µM
same,Activity,U-251 [6],-10.7%
same,GI50,DU-145,70.7 µM
same,CC50,DU-145; [23],> 100 µM
same,Activity,MDA-MB-468,34.53%
same,GI50,786-0 [7],21.3 µM
same,CC50,786-0 [7]; [23],> 100 µM
same,GI50,SK-MEL-5 [8],> 100 µM
same,CC50,SK-MEL-5 [8]; [23],> 100 µM
same,Activity,HL-60(TB) [9],104.49%
same,Activity,UACC-257 [10],79.99%
same,GI50,[11],> 100 µM
same,CC50,[11]; [23],> 100 µM
same,GI50,UACC-62,39.8 µM
same,CC50,UACC-62; [23],> 100 µM
same,Activity,RXF 393,-76.85%
same,GI50,HT-29,> 100 µM
same,CC50,HT-29; [23],> 100 µM
same,GI50,NCI-H322M [12],> 100 µM
same,CC50,NCI-H322M [12]; [23],> 100 µM
same,Activity,NCI-H522,-11.28%
same,Activity,OVCAR-8 [13],22.34%
same,Activity,IGROV-1,33.94%
same,Activity,HCT-116,8.69%
same,GI50,[14],32.3 µM
same,CC50,[14]; [23],> 100 µM
same,Activity,SK-MEL-5 [15],-82.5%
same,GI50,U-251 [16],40.7 µM
same,CC50,U-251 [16]; [23],> 100 µM
same,Activity,SW-620,30.97%
same,GI50,MDA-MB-231,36.3 µM
same,CC50,MDA-MB-231; [23],> 100 µM
same,Activity,NCI-H322M [17],84.08%
same,Activity,CAKI-1 [18],34.96%
same,Activity,PC-3,33.03%
same,GI50,KM12,> 100 µM
same,CC50,KM12; [23],> 100 µM
same,Activity,SF-268,47.23%
same,Activity,MDA-MB-435,20.68%
same,Activity,BT-549 [19],90.21%
same,GI50,COLO 205,> 100 µM
same,LC50,COLO 205,> 100 µM
same,Activity,SK-MEL-2 [20],38.07%
same,GI50,BT-549 [21],27.5 µM
same,CC50,BT-549 [21]; [23],> 100 µM
same,GI50,SNB-75,0.9 µM
same,CC50,SNB-75; [23],> 100 µM
same,GI50,SK-MEL-2 [22],21.8 µM
same,CC50,SK-MEL-2 [22]; [23],> 100 µM
same,Activity,OVCAR-5,16.91%
same,Activity,SF-295,25.62%
same,GI50,ACHN,16.9 µM
same,CC50,ACHN; [23],> 100 µM
same,Activity,MOLT-4,44.19%
same,Activity,TK-10,17.23%
same,Activity,LOX IMVI,-79.39%
same,Activity,HCC 2998,-22.22%
